Experimental data reported in ChEMBL document CHEMBL3425511 (J Med Chem, 2015).
Calls of active or inactive are those of the source. The rule behind the calls is not given here.

Columns and labels:
[1] = Half life in mouse at 10 mg/kg, po; format: ADME, organism-based; set-up: dose 10 mg/kg, route oral; settings: in vivo
Method in brief: (§1)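 Oral dosing at 10 mg/kg as a solution of the sodium salt in 20% HPβCD, n = 4 animals per group.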

[2] = biological target: T1, Cytochrome P450 1A2 (Homo sapiens, UniProt P05177); experiment: Inhibition of CYP1A2 in human liver microsomes; format: ADME
T1 sequence (P05177 whole entry): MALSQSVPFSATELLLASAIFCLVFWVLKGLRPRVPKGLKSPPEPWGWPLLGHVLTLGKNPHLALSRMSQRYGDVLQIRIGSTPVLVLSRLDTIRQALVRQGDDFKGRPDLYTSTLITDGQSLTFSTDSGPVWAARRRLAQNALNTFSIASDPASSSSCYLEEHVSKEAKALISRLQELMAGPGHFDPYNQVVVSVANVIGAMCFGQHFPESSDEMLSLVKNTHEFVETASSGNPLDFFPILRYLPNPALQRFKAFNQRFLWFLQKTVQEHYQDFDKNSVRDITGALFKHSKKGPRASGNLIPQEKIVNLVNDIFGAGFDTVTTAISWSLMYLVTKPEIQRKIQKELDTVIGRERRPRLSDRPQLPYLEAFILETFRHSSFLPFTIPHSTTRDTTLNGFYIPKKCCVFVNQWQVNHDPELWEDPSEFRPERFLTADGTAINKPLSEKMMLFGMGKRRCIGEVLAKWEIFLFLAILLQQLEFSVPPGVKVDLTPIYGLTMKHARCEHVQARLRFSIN

[3] = Cmax in dog at 10 mg/kg, po; format: ADME, organism-based, Canis lupus familiaris; set-up: dose 10 mg/kg, route oral; settings: in vivo; method in brief: as §1
[4] = test system: Cavia porcellus; experiment: Toxicity in guinea pig assessed as induction of hemodynamic/electrocardiographic effect at 10 mg/kg, iv; format: organism-based; set-up: dose 10 mg/kg, route intravenous; settings: in vivo
Method in brief: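 Anesthetized guinea pigs dosed intravenously to a cumulative 10 mg/kg; hemodynamic and electrocardiographic parameters monitored.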

[5] = Oral bioavailability in mouse at 10 mg/kg; format: ADME, organism-based; settings: in vivo; method in brief: as §1
[6] = biological target: Cytochrome P450 3A4 (Homo sapiens, UniProt P08684); experiment: Inhibition of CYP3A4 in human liver microsomes; format: ADME
[7] = Half life in rat at 2 mg/kg, iv; format: ADME, organism-based; set-up: dose 2 mg/kg, route intravenous; settings: in vivo
Method in brief: (§2)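 Intravenous dosing at 2 mg/kg as a solution of the sodium salt in 20% HPβCD, n = 4 animals per group.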

[8] = biological target: Transient receptor potential cation channel subfamily A member 1 (Homo sapiens) (UniProt O75762); experiment: Effect on TRPA1 (unknown origin)
[9] = test system: Rattus norvegicus; experiment: Reversal of complete freund's adjuvant-induced thermal hypersensitivity in po dosed Sprague-Dawley rat assessed as plasma concentration required to reach ED80 measured at 100 mins; format: functional
Method in brief: (§3)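 Rats dosed orally 100 min before radiant-heat testing. For CFA, plasma taken right after behavioural testing; for carrageenan, taken from a separate group dosed identically. Blood collected on lithium heparin and centrifuged, plasma stored at −80 °C. Plasma levels matching ED50 and ED80 (EC50/EC80) computed from the dose−response data.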

[10] = test system: Rattus norvegicus; experiment: Reversal of carrageenan-induced thermal hypersensitivity in po dosed Sprague-Dawley rat assessed as plasma concentration required to reach ED80 measured at 100 mins; format: functional; method in brief: as §3
[11] = Half life in rat at 10 mg/kg, po; format: ADME, organism-based; set-up: dose 10 mg/kg, route oral; settings: in vivo; method in brief: as §1
[12] = Cmax in rat at 10 mg/kg, po; format: ADME, organism-based; set-up: dose 10 mg/kg, route oral; settings: in vivo; method in brief: as §1
[13] = Clearance in mouse at 2 mg/kg, iv; format: ADME, organism-based; set-up: dose 2 mg/kg, route intravenous; settings: in vivo; method in brief: as §2

Sequence of Cytochrome P450 3A4 (P08684 whole entry): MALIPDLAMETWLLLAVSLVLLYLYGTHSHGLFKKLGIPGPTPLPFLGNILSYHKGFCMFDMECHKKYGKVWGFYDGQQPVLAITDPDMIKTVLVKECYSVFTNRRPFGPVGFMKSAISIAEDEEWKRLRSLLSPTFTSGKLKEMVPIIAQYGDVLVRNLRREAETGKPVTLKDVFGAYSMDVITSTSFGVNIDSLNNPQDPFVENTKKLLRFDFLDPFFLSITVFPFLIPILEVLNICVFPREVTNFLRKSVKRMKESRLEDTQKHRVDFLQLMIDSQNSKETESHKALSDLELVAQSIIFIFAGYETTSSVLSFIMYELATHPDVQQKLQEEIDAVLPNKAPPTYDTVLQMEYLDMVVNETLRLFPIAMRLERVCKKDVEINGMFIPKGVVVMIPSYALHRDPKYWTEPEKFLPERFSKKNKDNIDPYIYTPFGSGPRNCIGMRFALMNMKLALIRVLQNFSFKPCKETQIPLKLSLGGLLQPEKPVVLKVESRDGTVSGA
Sequence of Transient receptor potential cation channel subfamily A member 1 (Homo sapiens) (O75762 whole entry): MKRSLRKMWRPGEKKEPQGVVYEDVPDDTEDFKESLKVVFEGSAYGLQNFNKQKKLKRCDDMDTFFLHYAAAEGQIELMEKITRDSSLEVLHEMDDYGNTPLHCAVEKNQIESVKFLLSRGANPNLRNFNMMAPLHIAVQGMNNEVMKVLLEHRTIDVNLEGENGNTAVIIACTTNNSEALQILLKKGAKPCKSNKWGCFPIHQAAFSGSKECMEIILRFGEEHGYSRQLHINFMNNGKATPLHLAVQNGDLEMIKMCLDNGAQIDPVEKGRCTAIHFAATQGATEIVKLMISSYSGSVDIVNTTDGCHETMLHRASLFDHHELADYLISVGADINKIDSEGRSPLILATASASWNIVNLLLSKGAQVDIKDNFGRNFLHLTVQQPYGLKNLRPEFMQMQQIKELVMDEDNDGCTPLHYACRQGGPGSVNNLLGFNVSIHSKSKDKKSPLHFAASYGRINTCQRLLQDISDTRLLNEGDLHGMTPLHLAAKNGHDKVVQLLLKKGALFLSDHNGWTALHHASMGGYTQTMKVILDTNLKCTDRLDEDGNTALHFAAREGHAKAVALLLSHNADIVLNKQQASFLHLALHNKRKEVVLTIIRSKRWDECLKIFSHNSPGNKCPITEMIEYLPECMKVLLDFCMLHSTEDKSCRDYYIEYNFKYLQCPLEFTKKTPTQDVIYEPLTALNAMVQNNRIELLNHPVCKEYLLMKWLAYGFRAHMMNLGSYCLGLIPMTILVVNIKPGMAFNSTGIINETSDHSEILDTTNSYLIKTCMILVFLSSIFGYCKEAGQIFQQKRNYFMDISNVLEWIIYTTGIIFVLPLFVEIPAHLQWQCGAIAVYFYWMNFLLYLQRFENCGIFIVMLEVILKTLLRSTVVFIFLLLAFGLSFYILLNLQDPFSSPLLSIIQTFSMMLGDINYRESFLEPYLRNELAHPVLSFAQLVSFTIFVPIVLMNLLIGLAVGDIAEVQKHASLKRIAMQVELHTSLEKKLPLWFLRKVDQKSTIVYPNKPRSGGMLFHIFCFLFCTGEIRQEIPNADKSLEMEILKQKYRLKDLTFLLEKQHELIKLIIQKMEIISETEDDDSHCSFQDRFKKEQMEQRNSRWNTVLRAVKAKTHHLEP

half-life [1]: 5.87 h
IC50 [2]: > 25 µM
Cmax [3]: 1.61 µg/mL
bioavailability [5]: 83.3%
IC50 [6]: > 25 µM
half-life [7]: 3.4 h
Activity [8]: inactive
half-life [11]: 3.8 h
Cmax [12]: 0.421 µg/mL
clearance [13]: 0.63 L/h/kg
Compound: CC(C)(O)c1ccccc1-c1ccc2[nH]c(/C=C/c3ccc(C(F)(F)F)cc3)nc2c1
Activity [4]: Non-toxic
Activity [9]: 270.8 ng/mL
Activity [10]: 9.2 ng/mL
